For test [1], the system named is ST14A. Description: Increase in BDNF mRNA expression in rat ST14A cells expressing RE1/NRSE BDNF promoter after 72 hrs by RT-PCR relative to control. Type of test: functional, cell-based. The procedure, abridged: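 Cells treated 72 h; total RNA (1 µg) reverse transcribed, three independent reactions per RNA stock, triplicate SYBR Green real-time PCR with 25 ng cDNA, 0.2 µM primers; BDNF cycling 95 °C 10 min then 40 × (95 °C 10 s, 56 °C 10 s, 72 °C 20 s), melt-curve check; normalized to β-actin, fold over untreated; three independent experiments.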

Test [2] is described as follows: (§1) […] of REST/NRSF-coupled repression of luciferase tagged rat RE1/NRSE BDNF promoter activity expressed in ST14A cells assessed as increase in luciferase activity. Type of test: cell-based. The procedure, abridged: (§2)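 Stable ST14A clone carrying RE1/NRSE(BDNF)-firefly luciferase, selected for DN:REST responsiveness; cells in 96 wells exposed after adhesion to compounds (DMSO, 10 mM stock) in triplicate, 72 h; luciferin added, luminescence expressed as RLU per µg protein (BCA), relative to untreated; EC50 from dose–response.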

Test [3] can be described thus: Increase in BDNF protein expression in […]/HdhQ11 cells expressing homozygous mutant huntingtin gene at 200 nM after 72 hrs by ELISA relative to control. The test is classed as functional. The procedure, abridged:
(§3)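 BDNF protein after 72 h compound exposure: lysis in Tris-HCl pH 7.5, 150 mM NaCl, 1% Triton X-100, 10% glycerol, EDTA/EGTA, protease inhibitors; homogenized, sonicated, centrifuged 15 min at 4 °C; supernatant assayed by BDNF immunoassay, normalized to BCA total protein; fold over untreated cells.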

The subject of test [4] is ST14A. Description: Increase in REST/NRSF mRNA expression in rat ST14A cells after 72 hrs by RT-PCR relative to control. Type of test: functional, cell-based. The procedure, abridged: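 REST/NRSF transcript by SYBR Green real-time PCR after 72 h exposure: 95 °C 3 min, then 45 × (95 °C 30 s, 60 °C 30 s, 72 °C 30 s), melt curve 55–94 °C; normalized to β-actin, fold over untreated; triplicate reactions.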

Test [5] is described as follows: Increase in cell viability of stress-exposed […]/HdhQ11 cells expressing homozygous mutant huntingtin gene at 50 nM after 48 hrs by MTT assay. The test is classed as functional. The gist of the method:
(§4)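 Cells plated at 80,000/well in triplicate, 24 h at 33 °C, washed, switched to serum-deprived medium at 37 °C as stress, with or without compound; MTT read 48 h after treatment, formazan at 560 nm after 1 h at 37 °C; three independent experiments.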
Background: Formazan colour is commonly taken as a measure of viable cells.

Test [6] has as its system ST14A. The test can be described thus: Increase in E2F1 mRNA expression in rat ST14A cells after 72 hrs by RT-PCR relative to control. The test is classed as functional, cell-based. The gist of the method: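 E2F1 SYBR Green real-time PCR after 72 h exposure: 95 °C 10 min, then 40 × (95 °C 15 s, 60 °C 1 min), fluorescence read at 60 °C, melt curve 55–94 °C; normalized to β-actin, fold over untreated cells; triplicate reactions.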

The subject of test [7] is STHdhQ11/HdhQ11. The test can be described thus: Effect on REST/NRSF translocation in mouse STHdhQ11/HdhQ11 cells expressing homozygous mutant huntingtin gene.
For another test, the species on record is Mus musculus. The test can be described thus: Effect on cell proliferation of stress-exposed mouse STHdhQ11/HdhQ11 cells expressing homozygous mutant huntingtin gene assessed as BrdUrd incorporation.
Test [8] deals with ST14A. Description: Increase in RE1/NRSE promoter regulated synapsin I mRNA expression in rat ST14A cells at 200 nM after 72 hrs by RT-PCR relative to control. The test is classed as functional, cell-based. The gist of the method:
(§5)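 72 h exposure; SYBR Green real-time PCR for synapsin I and M4: 95 °C 3 min, then 40 × (95 °C 30 s, 58 °C 30 s, 72 °C 30 s), melt curve 55–94 °C; normalized to β-actin, fold over untreated; triplicate reactions.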

In test [9] the test system is ST14A. The test can be described thus: Increase in BDNF protein expression in rat ST14A cells expressing RE1/NRSE BDNF promoter after 72 hrs by ELISA relative to control. Type of test: functional, cell-based. The gist of the method:
as §3
On the technique in general: An ELISA detects its analyte on a solid surface through an enzyme-linked reagent.

Test [10] deals with ST14A. The test can be described thus: Increase in RE1/NRSE promoter regulated muscarinic M4 receptor mRNA expression in rat ST14A cells at 200 nM after 72 hrs by RT-PCR relative to control. The test is classed as functional, cell-based. The gist of the method:
as §5

Test [11] relates to STHdhQ11/HdhQ11. Description: Increase in cell viability of stress-exposed […]/HdhQ11 cells expressing homozygous mutant huntingtin gene at 25 nM after 48 hrs by MTT assay. Type of test: functional, cell-based. The gist of the method: as §4
In test [12] the test system is ST14A. The test can be described thus: […] of REST/NRSF-coupled repression of luciferase tagged rat RE1/NRSE BDNF promoter activity expressed in ST14A cells at 75 nM assessed as increase in luciferase activity. The test is classed as cell-based. The procedure, abridged: as §2
The subject of another test is neural. The test can be described thus: Increase in BDNF protein expression in neural cells overexpressing huntingtin mutant gene after 72 hrs by ELISA relative to control. The test is classed as functional, cell-based. The procedure, abridged: as §3
In test [13] the test system is ST14A. Description: Induction of REST/NRSF-coupled repression of luciferase tagged rat RE1/NRSE BDNF promoter activity expressed in ST14A cells at 10 nM assessed as increase in luciferase activity. The test is classed as cell-based. The gist of the method: (§6)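 ST14A rat neural cells stably carrying RE1/NRSE(BDNF)-luciferase reporter (DiaNRSE-Luc8 clone), grown in DMEM/10% heat-inactivated FBS at 33 °C, 5% CO2. Compounds from 10 mM DMSO stocks added to cells plated the day before; 72 h exposure in 96-well format, triplicate. Firefly luciferase read after luciferin, expressed as RLU per µg protein (BCA) relative to untreated cells.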

Test [14] deals with ST14A. The description is as §1. Type of test: cell-based. The gist of the method: as §2
Test [15] concerns ST14A. The test can be described thus: […] of REST/NRSF-coupled repression of luciferase tagged rat RE1/NRSE BDNF promoter activity expressed in ST14A cells at 25 nM assessed as increase in luciferase activity. Type of test: cell-based. The conditions noted are these: TDE = time-dependent effect.
The test system of test [16] is ST14A. The test can be described thus: Induction of REST/NRSF-coupled repression of luciferase tagged rat RE1/NRSE BDNF promoter activity expressed in ST14A cells at 5 nM assessed as increase in luciferase activity. Type of test: cell-based. The procedure, abridged:
as §6

A short description of test [17]: Increase in BDNF protein expression in […]/HdhQ11 cells expressing homozygous mutant huntingtin gene at 50 nM after 72 hrs by ELISA relative to control. The test is classed as functional. The procedure, abridged: as §3

Active and inactive are the calls of the source. The rule behind the calls is not given here.

Regarding `Cc1ccn2c(-c3csc(Nc4ccc(N(C)C)cc4)n3)c(C)nc2c1`, the Activity entry is “Dose-dependent effect” with ST14A [1], 17% in test [5] and “Dose-dependent effect” with ST14A [9]. The EC50 (usually the midpoint of the concentration-response curve) in test [2] was found to be 20 nM. The “fold change (FC)” value in [3] was 2. Also, the outcome in the test on ST14A [4], with ST14A [6], in the test with STHdhQ11/HdhQ11 [7] and in the test filed under Mus musculus was inactive. In addition, the outcome in the test on ST14A [8], in the test on ST14A [10], with STHdhQ11/HdhQ11 [11], in the test with ST14A [12] and with neural was Active.

For the compound `CN[C@@H]1C[C@H]2O[C@@](C)([C@@H]1OC)n1c3ccccc3c3c4c(c5c6ccccc6n2c5c31)C(=O)NC4`, the outcome with ST14A [13] was inactive.

As for `CC(/C=C/C(=O)NO)=C\[C@@H](C)C(=O)c1ccc(N(C)C)cc1`, the Activity result with ST14A [14] is “Dose-dependent effect”. The result in the test on ST14A [12] was Active.

For `COc1ccc(Nc2nc(-c3c(C)nc4cc(C)ccn34)cs2)cc1`, the Activity result in the test on ST14A [1] was “Dose-dependent effect”; in the test on ST14A [14], “Dose-dependent effect”; in the test with ST14A [15], “tde”; in the test on ST14A [9], “Dose-dependent effect”. For the same compound, in test [2], the EC50 was found to be 12 nM. In addition, the “fold change (FC)” value in test [3] is listed as 2. In addition, the result in the test on ST14A [4], in the test on ST14A [6] and in the test on STHdhQ11/HdhQ11 [7] was inactive. Besides, the result in the test on ST14A [8], in the test with ST14A [10], in the test on ST14A [12] and in the test on neural was Active.

For `O=C(O)CC[N+](=O)[O-]`, the outcome in the test with ST14A [13] and in the test with ST14A [16] was inactive.

On to `O=C(CCCCCCC(=O)Nc1ccccc1)NO`, for which the result in the test with ST14A [4] and in the test with ST14A [6] was Active.

On to `Cc1nc2ncccn2c1-c1csc(Nc2ccc(N(C)C)cc2)n1`, for which the Activity result with ST14A [1] and in the test on ST14A [9] was “Dose-dependent effect” each time. Besides, the EC50 in [2] amounted to 20 nM. Further, the result in the test with ST14A [4], with ST14A [6] and with STHdhQ11/HdhQ11 [7] was inactive. For the same compound, the “fold change (FC)” value in [17] is 1.6. Moreover, the outcome with ST14A [8], in the test on ST14A [10], in the test on ST14A [12] and in the test on neural was Active.

(Values after ChEMBL document CHEMBL1156478, “Loss of huntingtin function complemented by small molecules acting as repressor element 1/neuron restrictive silencer element silencer modulators” (J Biol Chem, 2007).)
